The structures appear in SMILES notation.
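Note: active if original authors judged signal statistically different from baseline.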

The target of the first assay is T1, UniProt Q8VGU3.
T1 sequence (whole entry): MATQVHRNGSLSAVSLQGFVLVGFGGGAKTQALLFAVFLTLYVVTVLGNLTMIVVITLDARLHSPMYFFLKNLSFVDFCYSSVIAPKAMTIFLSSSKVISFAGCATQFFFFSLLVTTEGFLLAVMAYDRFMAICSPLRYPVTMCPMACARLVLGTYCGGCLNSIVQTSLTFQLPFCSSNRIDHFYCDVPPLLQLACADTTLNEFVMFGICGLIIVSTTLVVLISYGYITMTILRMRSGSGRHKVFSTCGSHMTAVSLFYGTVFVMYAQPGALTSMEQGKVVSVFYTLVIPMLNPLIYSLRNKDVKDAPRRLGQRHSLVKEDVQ
Conditions: stereoisomer not certain. In outline: (§1)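 Each receptor–molecule pair is labelled responsive or non-responsive (inactive) according to whether the original authors judged the measured signal statistically different from baseline. The data were taken from the main text and supplementary material of published papers and checked for typos and inconsistencies. Assay methods differed by source, with transient luciferase assays in mammalian cell lines being common.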
As to `C=C(C)C1CC=C(C)CC1` (stereo unspecified), the “odorant receptor agonist call” value was “inactive”.
Still for that read-out and setting: the result for `CC1CC=CCCCCCCCCCC(=O)C1` (stereo unspecified) reads “inactive”; that for `C=C(C)C1CCC2(C)OC2C1` (stereo unspecified), “inactive”.
Still for that read-out and setting: the result for `CC(C)=CCCC(C)CCO` (stereo unspecified) reads “inactive”.
On the same count and under the same terms, the result for `COc1nccnc1C(C)C` reads “inactive”; that for `O=C1Cc2ccccc2O1`, “inactive”; that for `CC(C)=C1CCC(C)CC1=O` (stereo unspecified), “inactive”.
`COc1ccccc1`: the “odorant receptor agonist call” value was “inactive”.
Regarding `CCc1ccc(O)cc1`, the “odorant receptor agonist call” value was “inactive”.
Consider `CSSSC`, for which the “odorant receptor agonist call” value was “inactive”.
On the same count and under the same terms, the result for `CCc1ncc(C)nc1CC` reads “inactive”.
Still for that read-out and setting: in the case of `CCCCCCCCC=CC=O` it was “inactive”.
Still for that read-out and setting: the result for `CSSCc1ccco1` reads “inactive”; that for `CCOC(=O)C(C)C`, “inactive”; that for `COc1cc(C(=O)O)ccc1O`, “inactive”.
Consider `Cc1ccc(C(C)C)cc1`, for which the “odorant receptor agonist call” value is “inactive”.
`C=CC(=C)CCC=C(C)C`: the “odorant receptor agonist call” value is “inactive”.
On the same count and under the same terms, in the case of `C=C1C2CCC(C2)C1(C)C` (stereo unspecified) it was “inactive”.

For the next assay, the target named is T2, UniProt Q8VGV1.
T2 sequence (whole entry): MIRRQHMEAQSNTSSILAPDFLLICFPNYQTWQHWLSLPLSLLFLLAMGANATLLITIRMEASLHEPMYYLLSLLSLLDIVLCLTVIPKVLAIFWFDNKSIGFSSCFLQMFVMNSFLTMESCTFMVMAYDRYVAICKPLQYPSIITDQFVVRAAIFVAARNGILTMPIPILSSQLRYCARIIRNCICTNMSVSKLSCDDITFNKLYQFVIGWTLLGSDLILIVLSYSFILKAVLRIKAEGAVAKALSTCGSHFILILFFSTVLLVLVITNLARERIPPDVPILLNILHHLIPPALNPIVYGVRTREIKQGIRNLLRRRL
To be noted: stereoisomer not certain. In outline:
as §1
In the case of `C=C(C)C1CCC(C)C(=O)C1` (stereo unspecified), the “odorant receptor agonist call” value was “inactive”.
For `CCC(C(=O)O)c1ccccc1` (stereo unspecified), the “odorant receptor agonist call” value is “inactive”.
Same read-out and setting: the result for `O=c1ccc2ccccc2o1` reads “inactive”; that for `CCCCCO`, “inactive”.
Same read-out and setting: in the case of `CCCCCCCC(=O)[O-].[H+]` it was “active”; in that of `CCCC(C)=O`, “inactive”; in that of `CC(C)=CCCC(C)CCO` (stereo unspecified), “inactive”.
On the same count and under the same terms, in the case of `O=C1Cc2ccccc2O1` it was “inactive”; in that of `CCOC(=O)C(C)C`, “inactive”; in that of `COc1cc(C(=O)O)ccc1O`, “inactive”.
On to `CCCCCCC(=O)[O-].[H+]`, for which the “odorant receptor agonist call” value is “inactive”.
As to `CCCCOC(=O)C(C)OC(=O)CCC` (stereo unspecified), the “odorant receptor agonist call” value is “inactive”.

For another assay, the target named is T3, UniProt Q8VGV7.
T3 sequence (whole entry): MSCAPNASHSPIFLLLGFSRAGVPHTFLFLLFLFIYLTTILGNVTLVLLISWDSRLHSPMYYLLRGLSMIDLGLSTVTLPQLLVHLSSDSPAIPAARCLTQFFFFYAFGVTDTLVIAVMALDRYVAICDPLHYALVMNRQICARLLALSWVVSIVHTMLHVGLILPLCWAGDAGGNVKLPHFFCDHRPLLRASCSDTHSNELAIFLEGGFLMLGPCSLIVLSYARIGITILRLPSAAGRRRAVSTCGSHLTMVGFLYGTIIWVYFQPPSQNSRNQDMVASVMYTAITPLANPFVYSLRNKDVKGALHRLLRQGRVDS
Conditions: stereoisomer not certain. In a few lines: as §1
For `C=C(C)C1CCC(C)C(=O)C1` (stereo unspecified), the “odorant receptor agonist call” value is “inactive”.
The same measure, in the same setting: in the case of `CC(=O)OCCc1ccccc1` it was “active”; in that of `C1CCOCC1`, “inactive”; in that of `O=C([O-])CCCCCCCC(=O)[O-].[H+].[H+]`, “inactive”.
Consider `OCC=Cc1ccccc1`, for which the “odorant receptor agonist call” value is “inactive”.
Same read-out and setting: in the case of `CCCCC=O` it was “inactive”.
On the same count and under the same terms, in the case of `C=CC(=O)CCCCC` it was “inactive”; in that of `CCCCCCC=CC=O`, “inactive”.
Still for that read-out and setting: the result for `C=C(C)C1CC=C(C)CC1` (stereo unspecified) reads “inactive”; that for `CC1CC=CCCCCCCCCCC(=O)C1` (stereo unspecified), “inactive”; that for `C=C(C)C1CCC2(C)OC2C1` (stereo unspecified), “inactive”.
With `CC(C)=CCCC(C)CCO` (stereo unspecified), the “odorant receptor agonist call” value is “inactive”.
Still for that read-out and setting: the result for `COc1nccnc1C(C)C` reads “inactive”; that for `O=C1Cc2ccccc2O1`, “inactive”.
Still for that read-out and setting: the result for `CC(C)=C1CCC(C)CC1=O` (stereo unspecified) reads “inactive”; that for `COc1ccccc1`, “inactive”; that for `CCc1ccc(O)cc1`, “inactive”.
The same measure, in the same setting: the result for `CSSSC` reads “inactive”; that for `CCc1ncc(C)nc1CC`, “inactive”.
`CCCCCCCCC=CC=O`: the “odorant receptor agonist call” value was “inactive”.
On the same count and under the same terms, in the case of `CSSCc1ccco1` it was “inactive”; in that of `CCOC(=O)C(C)C`, “inactive”.
Still for that read-out and setting: in the case of `COc1cc(C(=O)O)ccc1O` it was “inactive”; in that of `Cc1ccc(C(C)C)cc1`, “inactive”; in that of `C=CC(=C)CCC=C(C)C`, “inactive”.
Same read-out and setting: the result for `C=C1C2CCC(C2)C1(C)C` (stereo unspecified) reads “inactive”.

The values are drawn from the M2OR odorant receptor database.
